According to ChEMBL document CHEMBL3853298, “Total synthesis and in vitro bioevaluation of clavaminols A, C, H & deacetyl clavaminol H as potential chemotherapeutic and antibiofilm agents” (Eur J Med Chem, 2016):
In brackets after ≈: the same amount, converted by molar mass. One block for each molecule: values may come before it.

Key:
[1] = Cytotoxicity against human DU145 cells assessed as cell growth inhibition by MTT assay; assay type: functional, cell-based; conditions: DU-145
[2] = Cytotoxicity against human MCF7 cells assessed as cell growth inhibition by MTT assay; assay type: functional, cell-based
[3] = Cytotoxicity against human SKOV3 cells assessed as cell growth inhibition by MTT assay; assay type: functional, cell-based; conditions: SK-OV-3
[4] = Cytotoxicity against human HeLa cells assessed as cell growth inhibition by MTT assay; assay type: functional, cell-based
Candida albicans [5] = assay: Antifungal activity against Candida albicans MTCC 854 after 24 hrs by well diffusion method; assay type: functional; conditions: MTCC 854, 24 h
Procedure, shortened: (§1)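 Candida/Issatchenkia lawns (0.1 mL suspension) on Mueller-Hinton agar; 6.0 mm bored wells receive compound across a 250 to 0.48 per-well dose range, methanol as negative control. Plates kept 24 h at 30 °C. MIC is the lowest concentration producing a visible inhibition zone. Duplicate runs, mean values.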

Nakaseomyces glabratus = assay: Fungicidal activity against Candida glabrata MTCC 3019 after 24 hrs; assay type: functional; conditions: MTCC 3019, 24 h
Procedure, shortened: (§2)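 Candida grown overnight in Mueller Hinton broth. Compound serially diluted in the same broth from 150 to 0 and inoculated to a final 1.5 × 10^8 CFU/mL (0.5 McFarland), then 24 h at 37 °C. Tube contents plated onto Mueller Hinton agar for 24 h at 37 °C. MFC is the lowest concentration killing the yeast. Duplicates.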

Candida albicans [6] = assay: Fungicidal activity against Candida albicans MTCC 3018 after 24 hrs; assay type: functional; conditions: MTCC 3018, 24 h; procedure, shortened: as §2
Candida albicans [7] = assay: Antifungal activity against Candida albicans MTCC 1637 after 24 hrs by well diffusion method; assay type: functional; conditions: MTCC 1637, 24 h; procedure, shortened: as §1
[Candida] aaseri [8] = Fungicidal activity against Candida aaseri MTCC 1962 after 24 hrs; assay type: functional; conditions: Yamadazyma aaseri, MTCC 1962, 24 h; procedure, shortened: as §2
Candida albicans [9] = assay: Fungicidal activity against Candida albicans MTCC 183 after 24 hrs; assay type: functional; conditions: MTCC 183, 24 h; procedure, shortened: as §2
Candida albicans [10] = assay: Antifungal activity against Candida albicans MTCC 183 after 24 hrs by well diffusion method; assay type: functional; conditions: MTCC 183, 24 h; procedure, shortened: as §1
[11] = Antifungal activity against Candida glabrata MTCC 3019 after 24 hrs by well diffusion method; assay type: functional; conditions: Nakaseomyces glabratus; procedure, shortened: as §1
Candida albicans [12] = assay: Fungicidal activity against Candida albicans MTCC 3958 after 24 hrs; assay type: functional; conditions: MTCC 3958, 24 h; procedure, shortened: as §2
Pichia kudriavzevii = assay: Fungicidal activity against Candida krusei MTCC 3020 after 24 hrs; assay type: functional; conditions: MTCC 3020, 24 h
Procedure, shortened: (§3)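 Broth dilution in Mueller Hinton broth with serial compound concentrations from […]. Overnight Candida cultures added to a final 1.5 × 10^8 CFU/mL (0.5 McFarland). Incubated 24 h at 37 °C, then 10 µL of each tube plated on Mueller Hinton agar for 24 h at 37 °C. MFC taken as the lowest concentration that kills the strain. Run in duplicate.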

Candida albicans [13] = assay: Fungicidal activity against Candida albicans MTCC 854 after 24 hrs; assay type: functional; conditions: MTCC 854, 24 h; procedure, shortened: as §2
Pichia sporocuriosa [14] = assay: Fungicidal activity against Issatchenkia hanoiensis MTCC 4755 after 24 hrs; assay type: functional; conditions: MTCC 4755, 24 h; procedure, shortened: as §3
[Candida] aaseri [15] = Antifungal activity against Candida aaseri MTCC 1962 after 24 hrs by well diffusion method; assay type: functional; conditions: Yamadazyma aaseri, MTCC 1962, 24 h; procedure, shortened: as §1
Candida albicans [16] = assay: Antifungal activity against Candida albicans MTCC 3958 after 24 hrs by well diffusion method; assay type: functional; conditions: MTCC 3958, 24 h; procedure, shortened: as §1
Candida albicans [17] = assay: Antifungal activity against Candida albicans MTCC 4748 after 24 hrs by well diffusion method; assay type: functional; conditions: MTCC 4748, 24 h; procedure, shortened: as §1
Candida albicans [18] = assay: Antifungal activity against Candida albicans MTCC 7315 after 24 hrs by well diffusion method; assay type: functional; conditions: MTCC 7315, 24 h; procedure, shortened: as §1
Candida albicans [19] = assay: Antifungal activity against Candida albicans MTCC 3017 after 24 hrs by well diffusion method; assay type: functional; conditions: MTCC 3017, 24 h; procedure, shortened: as §1
Candida albicans [20] = assay: Fungicidal activity against Candida albicans MTCC 1637 after 24 hrs; assay type: functional; conditions: MTCC 1637, 24 h; procedure, shortened: as §2
Pichia sporocuriosa [21] = assay: Antifungal activity against Issatchenkia hanoiensis MTCC 4755 after 24 hrs by well diffusion method; assay type: functional; conditions: MTCC 4755, 24 h; procedure, shortened: as §1
[22] = Antifungal activity against Candida krusei MTCC 3020 after 24 hrs by well diffusion method; assay type: functional; conditions: Pichia kudriavzevii; procedure, shortened: as §1
Candida parapsilosis = assay: Fungicidal activity against Candida parapsilosis MTCC 1744 after 24 hrs; assay type: functional; conditions: Lodderomyces parapsilosis, MTCC 1744, 24 h; procedure, shortened: as §3
Candida albicans [23] = assay: Fungicidal activity against Candida albicans MTCC 4748 after 24 hrs; assay type: functional; conditions: MTCC 4748, 24 h; procedure, shortened: as §2
Candida albicans [24] = assay: Antifungal activity against Candida albicans MTCC 3018 after 24 hrs by well diffusion method; assay type: functional; conditions: MTCC 3018, 24 h; procedure, shortened: as §1
Candida albicans [25] = assay: Fungicidal activity against Candida albicans MTCC 3017 after 24 hrs; assay type: functional; conditions: MTCC 3017, 24 h; procedure, shortened: as §2
Candida albicans [26] = assay: Fungicidal activity against Candida albicans MTCC 7315 after 24 hrs; assay type: functional; conditions: MTCC 7315, 24 h; procedure, shortened: as §2
Candida albicans [27] = assay: Fungicidal activity against Candida albicans MTCC 227 after 24 hrs; assay type: functional; conditions: MTCC 227, 24 h; procedure, shortened: as §2
[28] = Antifungal activity against Candida parapsilosis MTCC 1744 after 24 hrs by well diffusion method; assay type: functional; procedure, shortened: as §1
Candida albicans [29] = assay: Antifungal activity against Candida albicans MTCC 227 after 24 hrs by well diffusion method; assay type: functional; conditions: MTCC 227, 24 h; procedure, shortened: as §1

SMILES: CCCCCCCCC[C@H](O)[C@@H](C)NC(C)=O [CLAVAMINOL C]
- IC50 [1]: 18.3 µM
- IC50 [2]: 16.3 µM
- IC50 [3]: 14.1 µM
- IC50 [4]: 18.5 µM

SMILES: COc1cccc2c1C(=O)c1c(O)c3c(c(O)c1C2=O)C[C@@](O)(C(=O)CO)C[C@@H]3O[C@H]1C[C@H](N)[C@H](O)[C@H](C)O1 [DOXORUBICIN]
- IC50 [1]: 0.7 µM
- IC50 [2]: 0.8 µM
- IC50 [3]: 0.7 µM

- MIC (Candida albicans [5]): 7.8 µg/mL (≈ 18.7 µM)
- MIC (Candida albicans [7]): 7.8 µg/mL (≈ 18.7 µM)
- MIC (Candida albicans [10]): 7.8 µg/mL (≈ 18.7 µM)
- MIC [11]: 7.8 µg/mL (≈ 18.7 µM)
- MIC ([Candida] aaseri [15]): 7.8 µg/mL (≈ 18.7 µM)
- MIC (Candida albicans [16]): 7.8 µg/mL (≈ 18.7 µM)
- MIC (Candida albicans [17]): 7.8 µg/mL (≈ 18.7 µM)
- MIC (Candida albicans [18]): 7.8 µg/mL (≈ 18.7 µM)
- MIC (Candida albicans [19]): 7.8 µg/mL (≈ 18.7 µM)
- MIC (Pichia sporocuriosa [21]): 7.8 µg/mL (≈ 18.7 µM)
- MIC [22]: 7.8 µg/mL (≈ 18.7 µM)
- MIC (Candida albicans [24]): 7.8 µg/mL (≈ 18.7 µM)
- MIC [28]: 7.8 µg/mL (≈ 18.7 µM)
- MIC (Candida albicans [29]): 7.8 µg/mL (≈ 18.7 µM)
SMILES: Clc1ccc(COC(Cn2ccnc2)c2ccc(Cl)cc2Cl)c(Cl)c1 (stereo not given) [MICONAZOLE]
- MFC (Nakaseomyces glabratus): 15.6 µg/mL (≈ 37.5 µM)
- MFC (Candida albicans [6]): 7.8 µg/mL (≈ 18.7 µM)
- MFC ([Candida] aaseri [8]): 7.8 µg/mL (≈ 18.7 µM)
- MFC (Candida albicans [9]): 7.8 µg/mL (≈ 18.7 µM)
- MFC (Candida albicans [12]): 15.6 µg/mL (≈ 37.5 µM)
- MFC (Pichia kudriavzevii): 7.8 µg/mL (≈ 18.7 µM)
- MFC (Candida albicans [13]): 15.6 µg/mL (≈ 37.5 µM)
- MFC (Pichia sporocuriosa [14]): 7.8 µg/mL (≈ 18.7 µM)
- MFC (Candida albicans [20]): 15.6 µg/mL (≈ 37.5 µM)
- MFC (Candida parapsilosis): 7.8 µg/mL (≈ 18.7 µM)
- MFC (Candida albicans [23]): 7.8 µg/mL (≈ 18.7 µM)
- MFC (Candida albicans [25]): 7.8 µg/mL (≈ 18.7 µM)
- MFC (Candida albicans [26]): 7.8 µg/mL (≈ 18.7 µM)
- MFC (Candida albicans [27]): 15.6 µg/mL (≈ 37.5 µM)
